The entries come from a sample that favours hits as a whole.
GSK3A inh: blockers of GSK3A enzyme activity – biochemical, luminescence, cell-free homogeneous, HTS, primary screen; actives 0.1% (n = 320,000); GSK-3 alpha kinase, ADP-Glo luminescence, 60 min; inhibition, % at 10 µM; AID 2650, 2010; Glycogen synthase kinase-3 alpha (Homo sapiens), P49840;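 active means more than half of replicates show inhibition above 20%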;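 further: GST-tagged GSK-3 alpha with peptide substrate and 25 µM ATP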
Target sequence (P49840 whole entry, looked up): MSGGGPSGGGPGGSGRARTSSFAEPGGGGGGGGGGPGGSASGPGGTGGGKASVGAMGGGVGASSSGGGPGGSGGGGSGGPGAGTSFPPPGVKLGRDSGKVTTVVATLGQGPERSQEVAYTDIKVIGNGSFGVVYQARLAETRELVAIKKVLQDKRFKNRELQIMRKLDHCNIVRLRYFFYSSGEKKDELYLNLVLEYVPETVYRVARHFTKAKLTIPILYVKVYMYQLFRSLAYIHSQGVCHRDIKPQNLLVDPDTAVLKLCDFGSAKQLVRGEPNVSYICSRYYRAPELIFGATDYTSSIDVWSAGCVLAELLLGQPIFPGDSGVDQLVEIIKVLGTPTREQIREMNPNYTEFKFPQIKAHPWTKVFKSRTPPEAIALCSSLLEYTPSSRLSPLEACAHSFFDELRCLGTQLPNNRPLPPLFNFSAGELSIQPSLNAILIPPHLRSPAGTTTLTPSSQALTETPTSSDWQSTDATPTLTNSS
CDK5 inh: inhibitors of human CDK5/p35 kinase, primary screen, biochemical, single concentration | Recombinant CDK5/p35, ADP-Glo luminescence, 60 min | inhibition, % at 10 µM | actives 0.01% (n = 330,000);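 active means highest replicate inhibition of at least 50% and at least 75% of replicates reaching 50%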
DYRK1A inh: rat Dyrk1A kinase inhibitors, primary screen, biochemical, single point, plate reader | Dual specificity tyrosine-phosphorylation-regulated kinase 1A (Rattus norvegicus), Q63470 | inhibition, % at 12.5 µM | ADP-Glo luminescence, NFATc1 peptide | actives 0.43% (n = 310,000) | AID 504441, 2011; in the data active means inhibition above about 50%
GSK3B inh: human GSK3beta kinase inhibitors, primary screen, biochemical, cell-free homogeneous, HTS | GST-GSK3beta kinase, ADP-Glo luminescence, 60 min; hits give low values | activity score (negative = inhibition), % at 10 µM | actives 0.038% (n = 300,000) | AID 2097, 2009;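 active means more than half of replicate wells score below -50%, meaning over 50% inhibition versus plate controls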
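Test system: GST-tagged human GSK3beta kinase, cell-free; evaluation: activity score scaled between in-plate DMSO and GW8510 controls; measured by: ADP-Glo luminescence; incubation: 60 min reaction, RT; benchmarks: DMSO and 20 µM GW8510; reagent: peptide substrate plus 25 µM ATP (final); medium: Tris/MgCl2 kinase buffer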
STK33 inh: inhibitors of purified STK33 kinase, primary screen, biochemical, ADP-Glo luminescence, homogeneous, cell-free | AID 2661, 2010 | MBP phosphorylation | actives 0.073% (n = 320,000) | Serine/threonine-protein kinase 33 (Homo sapiens), Q9BYT3 | inhibition, % at 10 µM;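 active means inhibition at or above 25%, using the most active replicate where run in duplicate; inactive means inhibition below 25%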
ADP-Glo artifact: ADP-Glo luciferase interference without Dyrk1A, dose response, artefact control for Dyrk1A inhibitor project, biochemical, luminescence, cherry-pick, set 02; shares compounds with DYRK1A inh; ADP-Glo luciferase artifact assay, no Dyrk1A; AC50, µM (series often up to 12 µM); 1,300 tested, under 10 active; AID 588348, 2011;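 active means fitted half-maximal dose AC50 no more than ten times the top valid tested dose, with luminescence dropping as dose rises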
Of the large screens only hits and unclear results are named; the others gave an inactive call (follow-up assays come after a bar, where shown).

COC(=O)C1=C(c2ccc(S(C)(=O)=O)cc2)C[C@@H]2CC[C@H]1N2C(=O)NC(C)C	none
CC=C(C)C1(CCC)C(=O)NC(=S)NC1=O	none (no result: GSK3A inh, GSK3B inh, STK33 inh)
Cc1cc2c(s1)NC(=O)CN=C2c1cccs1	GSK3A inh 54.2
N#C/C(=C\c1ccc(O)cc1)C(=O)O (tested in a mixture with another compound)	DYRK1A inh 79.2 (no result: GSK3A inh, GSK3B inh, STK33 inh) | ADP-Glo artifact inactive
CC1=NCCc2c1[nH]c1cc(O)ccc21	DYRK1A inh 79.0 (no result: GSK3B inh) | ADP-Glo artifact inactive
Cn1c(O)c(Cc2ccc(OCc3ccccc3)cc2)c(=O)n(C)c1=O	none
CSc1ccc(C(=O)C2CCCN(Cc3cnc(SC)nc3)C2)cc1 (stereo not drawn)	none
O=C1CN=C(c2cccs2)c2c(sc3c2CCCC3)N1	GSK3A inh 82.3, GSK3B inh -59.2
Oc1cc2c(cc1O)[C@H]1c3ccccc3CN[C@@H]1CC2	STK33 inh 27.6 (no result: CDK5 inh, DYRK1A inh)
CCN(CC)P(=O)(NC(=O)c1cccn1C)N(CC)CC	none
COc1cc(O)cc2c1C(=O)OC(C)CCCC(=O)CCC/C=C\2 (stereo not drawn)	none
C[C@H]1CCCC(=O)CCC/C=C/c2cc(O)cc(O)c2C(=O)O1	GSK3A inh 51.9, STK33 inh 27.9
O=C1CN=C(c2ccccc2)c2c(sc3c2CCCC3)N1	GSK3A inh 56.1
CCOc1ccc(-n2c(-c3cccs3)nc3ccccc3c2=O)cc1	none
NC(=S)c1cn(C2OC(CO)C(O)C2O)c2ncnc(N)c12 (stereo not drawn)	GSK3A inh 64.1, DYRK1A inh 95.3, GSK3B inh -52.3, STK33 inh 66.6 | ADP-Glo artifact inactive
N#CC(C#N)=Cc1ccc(N2CCOCC2)cc1	none
O=CNc1ccc(OP(=O)(Oc2ccccc2)Oc2ccccc2)cc1	none
COc1cc2c(cc1O)C[C@H]1NCCc3cc4c(c-2c31)OCO4	DYRK1A inh 72.3
CC[n+]1c(/C=C/N(C)c2ccccc2)sc2ccc(Cl)cc21	GSK3B inh -53.3 (no result: DYRK1A inh)
COc1ccc2nc(NC(=O)CCc3nc(C4=CCN(C)CC4)no3)sc2c1	GSK3A inh 52.6
CCN1C(=O)C(=C/C=C/c2ccco2)C(=O)N(CC)C1=S	none
Cc1ccc(/C=C2/Sc3ccc(C(=O)N4CCC5(CC4)OCCO5)cc3NC2=O)cc1	none (no result: CDK5 inh, DYRK1A inh)
COc1ccc(-n2c(O)c(C(C)=NCCCn3ccnc3)c(=O)[nH]c2=O)cc1	GSK3A inh 53.9
COc1ccc2c3c([nH]c2c1)C(C)=NCC3	DYRK1A inh 86.4 | ADP-Glo artifact inactive
O=c1[nH]c(=O)n(-c2ccccc2)c(O)c1/C=C1/C(c2ccccc2)=Nc2ccccc21	DYRK1A inh 60.8 | ADP-Glo artifact inactive
CC(C)c1ccc(NC(=O)CCNC(=O)N2C[C@H]3C[C@@H](C2)c2cccc(=O)n2C3)cc1	none
COc1ccc2c(c1)[nH]c1c(C)nccc12	none (no result: GSK3B inh)
COc1ccc(-n2c(/C=C/c3ccc(O)cc3)nc3ccccc3c2=O)cc1	none
CCN1C(=O)C(=C2C=C(C)N(Cc3ccco3)C(C)=C2)C(=O)N(CC)C1=S	GSK3A inh 55.1
CCC(=NCCCn1ccnc1)c1c(O)n(-c2ccccc2)c(=O)[nH]c1=O	none (no result: DYRK1A inh)
COC(=O)C1=C(c2ccc(F)cc2OCc2ccccc2)C[C@@H]2CC[C@H]1N2C(=O)NC1CC1	DYRK1A inh 55.2 (no result: GSK3B inh) | ADP-Glo artifact inactive
CCOC(=O)CCCCCNC(=O)c1c(O)[nH]c(=O)[nH]c1=O	none
Cc1ccccc1C1=NCC(=O)N(CC(=O)NCc2ccco2)c2sc3c(c21)CCCC3	none (no result: GSK3B inh)
CCn1nc(-c2cccs2)nc2c(=O)n(C)c(=O)nc1-2	DYRK1A inh 62.6 (no result: GSK3A inh, GSK3B inh, STK33 inh)
COc1ccccc1N1CCN(CCc2ccccc2)CC1	none
CCn1nc(/C=C/c2ccccc2)nc2c(=O)n(C)c(=O)nc1-2	DYRK1A inh 50.4 (no result: GSK3A inh, STK33 inh) | ADP-Glo artifact inactive

Compound activity: PubChem, Broad Institute
